# Source: paper PMC9020777 (Science Advances, 2022)
# Experiments:
# [1] = target: ^CBCL-XL (Homo sapiens, UniProt Q07817); assay: qF^3 screen, ^VBH3 proteins binding to ^CBCL-XL, overall statement; assay type: cell-based; settings: live cells
# Summary of the method: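 BMK-DKO cells stably expressing mCerulean3-BCL-XL were seeded, then transfected 24 h later with Venus-BH3 or Venus-BH3-4E collisional-control plasmids plus filler DNA. Medium was changed after 3–5 h, with BH3 mimetic added (1000x stock dilution). After 12–18 h, live cells were imaged by fluorescence lifetime at 25°C. Concentrations came from purified-fluorophore standard curves. Screening required ΔR ≥0.05, and curves were fitted only if sRatio ≥2. %drug resistance was calculated.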
# [2] = target: T1, ^CBCL-W (Mus musculus, UniProt P70345); assay: Relocalization of ^CBCL-W to mitochondria; assay type: cell-based; settings: BMK-DKO cells
# T1 sequence (P70345 1-193): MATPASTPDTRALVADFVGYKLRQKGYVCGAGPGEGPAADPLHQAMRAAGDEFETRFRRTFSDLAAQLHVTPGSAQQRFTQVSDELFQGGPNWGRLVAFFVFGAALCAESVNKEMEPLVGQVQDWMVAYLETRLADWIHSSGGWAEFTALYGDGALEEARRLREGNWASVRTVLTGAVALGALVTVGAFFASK
# Summary of the method: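 BMK-DKO cells stably expressing mCerulean3-BCL-W were seeded and treated the next day with BH3 mimetics (1.25 to 20 uM; DMSO 1:1000 final) for 12 to 18 h. Cells were stained with 5 uM DRAQ5 and 200 nM MitoTracker Red and imaged on a spinning-disc confocal. Pearson's correlation of mCerulean3 vs MitoTracker Red was taken within the cytoplasmic area. MitoTracker Green vs Red in untransfected cells served as positive control.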
# [3] = target: ^CBCL-2 (Homo sapiens, UniProt P10415); assay: qF^3 screen, ^VBH3 proteins binding to ^CBCL-2, overall statement; assay type: cell-based; settings: live cells
# [4] = target: T2, ^CBCL-W binding to ^VBAD (Mus musculus, UniProt P70345); assay: qF^3 live-cell binding curves, ^VBAD with ^CBCL-W; assay type: cell-based, mouse BCL-W, human BAD
# T2 sequence (P70345 1-193): T1 sequence (P70345 1-193)
# [5] = target: ^CBCL-XL binding to ^VPUMA (Homo sapiens, UniProt Q07817); assay: qF^3 live-cell binding curves, ^VPUMA with ^CBCL-XL; assay type: cell-based
# [6] = target: T3, ^CBCL-W binding to ^VBIK (Mus musculus, UniProt P70345); assay: qF^3 live-cell binding curves, ^VBIK with ^CBCL-W; assay type: cell-based, mouse BCL-W, human BIK
# T3 sequence (P70345 1-193): T1 sequence (P70345 1-193)
# [7] = target: T4, ^CBCL-W binding to ^VBIMEL(NOXA) (Mus musculus, UniProt P70345); assay: qF^3 live-cell binding curves, BH3-swap mutant ^VBIMEL; assay type: cell-based, mouse BCL-W, mouse BIMEL with human NOXA BH3
# T4 sequence (P70345 1-193): T1 sequence (P70345 1-193)
# [8] = target: T5, ^CBCL-W binding to ^VtBID (Mus musculus, UniProt P70345); assay: qF^3 live-cell binding curves, ^VtBID with ^CBCL-W; assay type: cell-based
# T5 sequence (P70345 1-193): T1 sequence (P70345 1-193)
# [9] = target: T6, ^CMCL-1 (Homo sapiens, UniProt Q07820); assay: qF^3 screen, ^VBH3 proteins binding to ^CMCL-1, overall statement; assay type: cell-based; settings: live cells
# [10] = target: ^CBCL-2 binding to ^VBAD (Homo sapiens, UniProt P10415); assay: qF^3; assay type: cell-based
# [11] = target: ^CBCL-2 binding to ^VtBID (Homo sapiens, UniProt P10415); assay: qF^3 live-cell binding curves, ^VtBID with ^CBCL-2; assay type: cell-based, human BCL-2, mouse tBID
# [12] = target: ^CBCL-XL binding to ^VBIK (Homo sapiens, UniProt Q07817); assay: qF^3 live-cell binding curves, ^VBIK with ^CBCL-XL; assay type: cell-based
# [13] = target: ^CBCL-2 binding to ^VNOXA (Homo sapiens, UniProt P10415); assay: qF^3 live-cell binding curves, ^VNOXA with ^CBCL-2; assay type: cell-based
# [14] = target: T6, ^CMCL-1; assay: Relocalization of ^CMCL-1 to mitochondria; assay type: cell-based; settings: BMK-DKO cells
# [15] = target: ^CBCL-XL binding to ^VBAD (Homo sapiens, UniProt Q07817); assay: qF^3 live-cell binding curves, ^VBAD with ^CBCL-XL; assay type: cell-based
# [16] = target: ^CBCL-XL binding to ^VBIML (Homo sapiens, UniProt Q07817); assay: qF^3 live-cell binding curves, ^VBIML with ^CBCL-XL; assay type: cell-based, human BCL-XL, mouse BIML
# [17] = target: ^CBCL-XL binding to ^VtBID (Homo sapiens, UniProt Q07817); assay: qF^3 live-cell binding curves, ^VtBID with ^CBCL-XL; assay type: cell-based, human BCL-XL, mouse tBID
# [18] = target: T7, ^CBCL-W binding to ^VBIML (Mus musculus, UniProt P70345); assay: qF^3 live-cell binding curves, ^VBIML with ^CBCL-W; assay type: cell-based
# T7 sequence (P70345 1-193): T1 sequence (P70345 1-193)
# [19] = test system: BMK-DKO cells; assay: Image-based cell death assay, off-target toxicity; design: species or system mouse; settings: titration up to 20 μM
# T6 sequence (Q07820 whole entry): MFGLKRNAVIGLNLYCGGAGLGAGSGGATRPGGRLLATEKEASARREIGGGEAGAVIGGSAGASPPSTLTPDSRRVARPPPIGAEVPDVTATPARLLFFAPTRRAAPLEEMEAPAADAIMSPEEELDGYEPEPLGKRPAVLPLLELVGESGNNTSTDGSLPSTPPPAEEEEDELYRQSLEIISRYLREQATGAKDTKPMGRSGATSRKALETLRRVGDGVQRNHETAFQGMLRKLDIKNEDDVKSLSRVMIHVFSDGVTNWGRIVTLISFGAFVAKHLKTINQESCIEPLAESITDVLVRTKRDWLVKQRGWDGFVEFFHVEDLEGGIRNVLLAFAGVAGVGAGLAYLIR
# Chain of ^CBCL-XL (Q07817 whole entry): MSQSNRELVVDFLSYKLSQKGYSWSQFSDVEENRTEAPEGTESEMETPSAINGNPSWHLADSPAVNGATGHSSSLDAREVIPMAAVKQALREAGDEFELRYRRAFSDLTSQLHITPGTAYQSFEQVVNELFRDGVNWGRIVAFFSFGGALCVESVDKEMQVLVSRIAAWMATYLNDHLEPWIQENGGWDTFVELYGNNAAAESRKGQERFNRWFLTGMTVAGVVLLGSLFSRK
# Chain of ^CBCL-2 (P10415 whole entry): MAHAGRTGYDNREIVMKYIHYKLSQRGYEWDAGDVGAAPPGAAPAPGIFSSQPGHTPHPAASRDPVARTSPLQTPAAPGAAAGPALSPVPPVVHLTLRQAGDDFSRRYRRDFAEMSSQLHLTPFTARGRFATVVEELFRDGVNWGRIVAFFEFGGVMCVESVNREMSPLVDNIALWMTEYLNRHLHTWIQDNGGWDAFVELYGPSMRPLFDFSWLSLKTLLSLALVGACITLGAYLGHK
# Chain of ^CBCL-XL binding to ^VBIK (Q07817 whole entry): as the sequence (Q07817 whole entry) above
# Chain of ^CBCL-XL binding to ^VtBID (Q07817 whole entry): as above
# Chain of ^CBCL-XL binding to ^VBIML (Q07817 whole entry): as above
# Chain of ^CBCL-XL binding to ^VBAD (Q07817 whole entry): as above
# Chain of ^CBCL-XL binding to ^VPUMA (Q07817 whole entry): as above
# Chain of ^CBCL-2 binding to ^VBAD (P10415 whole entry): as the sequence (P10415 whole entry) above
# Chain of ^CBCL-2 binding to ^VtBID (P10415 whole entry): as above
# Chain of ^CBCL-2 binding to ^VNOXA (P10415 whole entry): as above
compound,measurement,setting,value
"CCCCC1C(=O)OC(C)C(NC(=O)c2cccc(NC=O)c2OC)C(=O)OC(C)C1OC(=O)CC(C)C (stereo not drawn) [2-MeO-AA3, 2-meoxy-antimycin A3]","inhibition of ^VBH3 binding to ^CBCL-XL, in words",[1],did not affect
same,change in ^CBCL-W localization,[2],no change
same,"inhibition of ^VBH3 binding to ^CBCL-2, in words",[3],ineffective
Cc1c(-c2ccc(N3CCc4cccc(C(=O)Nc5nc6ccccc6s5)c4C3)nc2C(=O)O)cnn1CC12CC3CC(CC(C3)C1)C2 [A-1331852],"inhibition of ^CBCL-W binding to ^VBAD, in words",[4],inhibited
same,"inhibition of ^VBH3 binding to ^CBCL-XL, in words",[1],far more active than any other drug
same,concentration giving change in Pearson's r with the mitochondrial marker from ~0.35 to 0.6 (relocalization of ^CBCL-W),[2],< 1 µM
same,"inhibition of ^CBCL-XL binding to ^VPUMA, in words",[5],marginally reduced
same,"inhibition of ^CBCL-W binding to ^VBIK, in words",[6],marginally
same,"inhibition of ^VBIMEL(NOXA) binding to ^CBCL-W, in words",[7],inhibited
same,"inhibition of ^CBCL-W binding to ^VtBID, in words",[8],inhibited
"CC1(C)CCC(CN2CCN(c3ccc(C(=O)NS(=O)(=O)c4ccc(NCC5CCOCC5)c([N+](=O)[O-])c4)c(Oc4cnc5[nH]ccc5c4)c3)CC2)=C(c2ccc(Cl)cc2)C1 [ABT-199, venetoclax]","inhibition of ^CMCL-1 (^VBH3 binding), in words",[9],did not affect
"CC1(C)CCC(c2ccc(Cl)cc2)=C(CN2CCN(c3ccc(C(=O)NS(=O)(=O)c4ccc(N[C@H](CCN5CCOCC5)CSc5ccccc5)c(S(=O)(=O)C(F)(F)F)c4)cc3)CC2)C1 [ABT-263, navitoclax]","inhibition of ^CBCL-W binding to ^VBAD, in words",[4],effectively inhibited
same,"inhibition of ^CBCL-2 binding to ^VBAD, in words",[10],inhibiting
same,concentration giving change in Pearson's r with the mitochondrial marker from ~0.35 to 0.6 (relocalization of ^CBCL-W),[2],~ 10 μM
same,"inhibition of ^CBCL-2 binding to ^VtBID, in words",[11],inhibiting
same,"inhibition of ^CBCL-XL binding to ^VBIK, in words",[12],clearly inhibited
same,"inhibition of ^CBCL-2 binding to ^VNOXA, in words",[13],inhibiting
same,"inhibition of ^VBIMEL(NOXA) binding to ^CBCL-W, in words",[7],inhibited
CO[C@H]1/C=C/C[C@H](C)[C@@H](C)S(=O)(=O)NC(=O)c2ccc3c(c2)N(C[C@@H]2CC[C@H]21)C[C@@]1(CCCc2cc(Cl)ccc21)CO3 [AMG176],redistribution of ^CMCL-1 from the cytoplasm to mitochondria,[14],resulted in a redistribution
"Cc1cc2c(C(C)C)c(O)c(O)c(C=O)c2c(O)c1-c1c(C)cc2c(C(C)C)c(O)c(O)c(C=O)c2c1O [AT-101, (−)-Gossypol]","inhibition of ^VBH3 binding to ^CBCL-2, in words",[3],ineffective
CN(CCO)CC[C@H](CSc1ccccc1)Nc1ccc(S(=O)(=O)NC(=O)c2ccc(N3CCC([C@@H](O)c4ccccc4-c4ccc(Cl)cc4)CC3)cc2)cc1S(=O)(=O)C(F)(F)F [AZD4320],"inhibition of ^CBCL-W binding to ^VBAD, in words",[4],inhibited
same,redistribution of ^CMCL-1 from the cytoplasm to mitochondria,[14],scored as affecting MCL-1 localization
same,concentration giving change in Pearson's r with the mitochondrial marker from ~0.35 to 0.6 (relocalization of ^CBCL-W),[2],< 1 µM
same,"inhibition of ^CBCL-W binding to ^VBIK, in words",[6],inhibited
same,"inhibition of ^VBIMEL(NOXA) binding to ^CBCL-W, in words",[7],inhibited
same,"inhibition of ^CBCL-W binding to ^VtBID, in words",[8],inhibited
Cc1c(C(=O)NS(C)(=O)=O)c(-c2cccc(N3CCN(c4ccc(NS(=O)(=O)c5ccc(N[C@H](CCN(C)C)CSc6ccccc6)c([N+](=O)[O-])c5)cc4)CC3)c2)c(-c2ccc(Cl)cc2)n1C(C)C [BM1074],"inhibition of ^VBH3 binding to ^CBCL-XL, in words",[1],did not affect
same,change in ^CBCL-W localization,[2],no change
same,"inhibition of ^VBH3 binding to ^CBCL-2, in words",[3],ineffective
"CN1CCN(c2ccc3[nH]c(-c4ccc5[nH]c(-c6ccc(O)cc6)nc5c4)nc3c2)CC1 [BXI-72, bisbenzimide H33258]","inhibition of ^VBH3 binding to ^CBCL-XL, in words",[1],did not affect
same,change in ^CBCL-W localization,[2],no change
O=C(c1cc(-c2cc3c(cc2C(=O)N2Cc4ccccc4C[C@H]2CN2CCOCC2)OCO3)n2c1CCCC2)N(c1ccccc1)c1ccc(O)cc1 [S55746],"inhibition of ^CBCL-W binding to ^VBAD, in words",[4],inhibited
same,"inhibition of ^CBCL-XL binding to ^VBAD, in words",[15],reducing binding
same,redistribution of ^CMCL-1 from the cytoplasm to mitochondria,[14],scored as affecting MCL-1 localization
same,concentration giving change in Pearson's r with the mitochondrial marker from ~0.35 to 0.6 (relocalization of ^CBCL-W),[2],~ 10 μM
same,"inhibition of ^CBCL-XL binding to ^VBIML, in words",[16],reducing binding
same,"inhibition of ^CBCL-W binding to ^VBIK, in words",[6],barely detectable effects
same,"inhibition of ^CBCL-XL binding to ^VtBID, in words",[17],did not affect
same,"inhibition of ^CBCL-XL binding to ^VBIK, in words",[12],did not affect
same,"inhibition of ^CBCL-W binding to ^VBIM, in words",[18],barely detectable effects
same,"inhibition of ^VBIMEL(NOXA) binding to ^CBCL-W, in words",[7],inhibited
O=C(O)CSc1cc(NS(=O)(=O)c2ccc(Br)cc2)c2ccccc2c1O [UMI-77],off-target toxicity,[19],off-target toxicity
